Measurements reported in PMC6045484 (ACS Omega, 2018).
≈ marks a conversion by molar mass, not a printed value.

What was measured:
P. falciparum (W2) = experiment: in vitro antimalarial activity, plasmodial LDH; type: cell-based, Plasmodium falciparum; settings: Plasmodium falciparum, W2, 72 h, read-out: P. falciparum (W2) IC50, CQ-resistant W2 strain, 72 h
In short: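 P. falciparum-infected erythrocytes (2% parasitemia, 2% hematocrit) in RPMI 1640 with 10% human serum and 60 μg/mL amikacin. Exposed to test compound dilutions for 72 h at 37 °C under 90% N2/5% O2/5% CO2. LDH measured with Malstat reagent (30 min, room temperature), then NBT/PES for 1 h in the dark, stopped with 5% acetic acid, read at 650 nm. IC50 from dose-response curves.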

A. fumigatus ATCC 90906 = experiment: in vitro antifungal activity; type: cell-based, Aspergillus fumigatus; settings: Aspergillus fumigatus; for IC50: ATCC90906, read-out: A. fumigatus IC50; for MFC: ATCC90906, read-out: A. fumigatus MFC; for MIC: ATCC90906, read-out: A. fumigatus MIC
In short: (§1)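 Modified NCCLS broth method in Sabouraud dextrose. Inoculum set by OD630 to 1.5 × 10^3 CFU/mL. Test compound serially diluted in 20% DMSO/saline, duplicate wells, up to 20 μg/mL. Incubated 70–74 h at 35 °C; 530 nm read before and after. IC50 is 50% growth inhibition; MIC is no detectable growth. MFC from clear wells subcultured on agar. Amphotericin B control.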

MRSA (ATCC33591) = experiment: in vitro antibacterial activity; type: cell-based, methicillin-resistant Staphylococcus aureus; settings: Staphylococcus aureus, ATCC33591|MRSA, read-out: MIC, MRSA
In short: (§2)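 Test compound serially diluted in 20% DMSO/saline and plated in duplicate, up to 20 μg/mL. Inoculum in cation-adjusted Mueller–Hinton broth, pH 7.3, set by OD630 to 5 × 10^5 CFU/mL. Incubated 16–20 h at 35 °C; 530 nm read before and after. IC50 is 50% growth inhibition; MIC is no detectable growth. MBC from clear wells subcultured on agar. Ciprofloxacin control.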

[1] = test system: L. donovani promastigotes; experiment: in vitro antileishmanial activity, alamarBlue assay; type: cell-based, Leishmania donovani; settings: Leishmania donovani, 48 h; for IC50: read-out: L. donovani IC50, promastigotes, 48 h; for IC90: read-out: L. donovani IC90, promastigotes, 48 h
[2] = test system: M. intracellulare (ATCC23068); experiment: in vitro antibacterial activity, modified alamarBlue procedure; type: cell-based, Mycobacterium intracellulare; settings: Mycobacterium intracellulare; for IC50: ATCC23068, read-out: IC50 (concentration that affords 50% growth inhibition), M. intracellulare; for MBC: ATCC23068, read-out: MBC (minimum bactericidal concentration), M. intracellulare; for MIC: ATCC23068, read-out: MIC, M. intracellulare
In short: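 Modified alamarBlue microplate method. Test compound serially diluted in 20% DMSO/saline, duplicate wells, up to 20 μg/mL. Inoculum 2.0 × 10^6 CFU/mL in Middlebrook 7H9 with OADC, pH 7.3, containing 5% alamarBlue. Incubated 70–74 h at 37 °C, 10% CO2; fluorescence 544ex/590em read before and after. MIC: no blue-to-pink change. MBC by subculturing blue wells on agar. Ciprofloxacin control.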

[3] = test system: SK-MEL, KB, BT-549, SK-OV-3, VERO and LLC-PK1 cells; experiment: cytotoxicity, neutral red uptake assay; type: cell-based, mammalian; settings: highest test concentration 4760 ng/mL
In short: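 Cells seeded at 25 000/well and allowed 24 h to reach confluence. Test compound was then added and incubated 48 h. Viable cells were counted by a modified neutral red uptake method. The panel was four human cancer lines and two noncancerous mammalian kidney lines. Doxorubicin served as positive control and DMSO as negative control.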

C. albicans ATCC90028 = experiment: in vitro antifungal activity; type: cell-based, Candida albicans; settings: Candida albicans; for IC50: ATCC90028, read-out: C. albicans IC50; for MFC: ATCC90028, read-out: C. albicans MFC; for MIC: ATCC90028, read-out: C. albicans MIC
In short: as §1

P. falciparum (D6) = experiment: in vitro antimalarial activity, plasmodial LDH; type: cell-based, Plasmodium falciparum; settings: Plasmodium falciparum, D6, 72 h, read-out: P. falciparum (D6) IC50
C. neoformans ATCC90113 = experiment: in vitro antifungal activity; type: cell-based, Cryptococcus neoformans; settings: Cryptococcus neoformans; for IC50: ATCC90113, read-out: C. neoformans IC50; for MFC: ATCC90113, read-out: C. neoformans MFC; for MIC: ATCC90113, read-out: C. neoformans MIC
In short: as §1

SA (ATCC29213) = experiment: in vitro antibacterial activity; type: cell-based; settings: Staphylococcus aureus; for IC50: ATCC29213, read-out: IC50 (concentration that affords 50% growth inhibition), SA; for MBC: ATCC29213, read-out: MBC (minimum bactericidal concentration), SA; for MIC: ATCC29213, read-out: MIC, SA
In short: as §2

| SMILES | IC50 (P. falciparum (W2)) [µg/mL] | IC50 (A. fumigatus ATCC 90906) [µg/mL] | MFC (A. fumigatus ATCC 90906) [µg/mL] | MIC (A. fumigatus ATCC 90906) [µg/mL] | MIC (MRSA (ATCC33591)) [µg/mL] | IC50 [1] [µg/mL] | IC90 [1] [µg/mL] | IC50 [2] [µg/mL] | MBC [2] [µg/mL] | MIC [2] [µg/mL] | cytotoxicity CTX [3] | IC50 (C. albicans ATCC90028) [µg/mL] | MFC (C. albicans ATCC90028) [µg/mL] | MIC (C. albicans ATCC90028) [µg/mL] | IC50 (P. falciparum (D6)) [µg/mL] | IC50 (C. neoformans ATCC90113) [µg/mL] | MFC (C. neoformans ATCC90113) [µg/mL] | MIC (C. neoformans ATCC90113) [µg/mL] | IC50 (SA (ATCC29213)) [µg/mL] | MBC (SA (ATCC29213)) [µg/mL] | other results |
| --- | --- | --- | --- | --- | --- | --- | --- | --- | --- | --- | --- | --- | --- | --- | --- | --- | --- | --- | --- | --- | --- |
| CCCCCCCOc1c(OC)cc(NC(C)CCCNC(=O)C(N)Cc2ccccc2)c2nc(C(C)(C)C)ccc12 (stereo not drawn) [compound 112, 2-Amino-N-(4-(2-tert-butyl-5-(heptyloxy)-6-methoxyquinolin-8-ylamino)pentyl)-3-phenylpropanamide] | 2.2 (≈ 3.81 µM) | > 20 | > 20 | > 20 | 10 (≈ 17.3 µM) | 20 (≈ 34.7 µM) | 36 (≈ 62.4 µM) | > 20 | > 20 | > 20 | NC (NC, not cytotoxic up to 4760 ng/mL (4.76 μg/mL)) | > 20 | > 20 | > 20 | 3.2 (≈ 5.55 µM) | 4.56 (≈ 7.91 µM) | 5 (≈ 8.67 µM) | 5 (≈ 8.67 µM) | 4.06 (≈ 7.04 µM) | 10 (≈ 17.3 µM) | MIC (SA (ATCC29213)): 10 µg/mL (≈ 17.3 µM) |
| CCCCCCCOc1c(OC)cc(NC(C)CCCNC(=O)C(N)C(C)CC)c2nc(C(C)(C)C)ccc12 (stereo not drawn) [compound 114, 2-Amino-N-(4-(2-tert-butyl-5-(heptyloxy)-6-methoxyquinolin-8-ylamino)pentyl)-3-methylpentanamide] | 2.9 (≈ 5.34 µM) | > 20 | > 20 | > 20 | 5 (≈ 9.21 µM) | 3.8 (≈ 7 µM) | 7 (≈ 12.9 µM) | 5.63 (≈ 10.4 µM) | 20 (≈ 36.8 µM) | 10 (≈ 18.4 µM) | NC (NC, not cytotoxic up to 4760 ng/mL (4.76 μg/mL)) | 14.2 (≈ 26.2 µM) | > 20 | > 20 | 4.5 (≈ 8.29 µM) | 1.07 (≈ 1.97 µM) | 2.5 (≈ 4.61 µM) | 2.5 (≈ 4.61 µM) | 2.19 (≈ 4.03 µM) | 5 (≈ 9.21 µM) | MIC (SA (ATCC29213)): 5 µg/mL (≈ 9.21 µM) |
| CCCCCCCOc1c(OC)cc(NC(C)CCCNC(=O)C(N)Cc2cc3ccccc3[nH]2)c2nc(C(C)(C)C)ccc12 (stereo not drawn) [compound 115, 2-Amino-N-(4-(2-tert-butyl-5-(heptyloxy)-6-methoxyquinolin-8-ylamino)pentyl)-3-(1H-indol-2-yl)propanamide] | 2.8 (≈ 4.55 µM) | > 20 | > 20 | > 20 | 5 (≈ 8.12 µM) | 19 (≈ 30.9 µM) | 32 (≈ 52 µM) | 8.74 (≈ 14.2 µM) | 20 (≈ 32.5 µM) | 10 (≈ 16.2 µM) | NC (NC, not cytotoxic up to 4760 ng/mL (4.76 μg/mL)) | > 20 | > 20 | > 20 | 3.3 (≈ 5.36 µM) | 1.36 (≈ 2.21 µM) | 2.5 (≈ 4.06 µM) | 2.5 (≈ 4.06 µM) | 4.56 (≈ 7.4 µM) | 10 (≈ 16.2 µM) | MIC (SA (ATCC29213)): 10 µg/mL (≈ 16.2 µM) |
| CCCCCCCOc1c(OC)cc(NC(C)CCCNC(=O)C(N)CCSC)c2nc(C(C)(C)C)ccc12 (stereo not drawn) [compound 116, 2-Amino-N-(4-(2-tert-butyl-5-(heptyloxy)-6-methoxyquinolin-8-ylamino)pentyl)-4-(methylthio)butanamide] | 3.2 (≈ 5.71 µM) | > 20 | > 20 | > 20 | 5 (≈ 8.92 µM) | 4.1 (≈ 7.31 µM) | 12 (≈ 21.4 µM) | > 20 | > 20 | > 20 | NC (NC, not cytotoxic up to 4760 ng/mL (4.76 μg/mL)) | > 20 | > 20 | > 20 | 4.76 (≈ 8.49 µM) | 1.29 (≈ 2.3 µM) | 10 (≈ 17.8 µM) | 10 (≈ 17.8 µM) | 4.07 (≈ 7.26 µM) | 10 (≈ 17.8 µM) | MIC (SA (ATCC29213)): 10 µg/mL (≈ 17.8 µM) |
